Test [1] concerns acetyl-α-tubulin. The experiment in a line: Western blot on MCF-7 cells, acetylation status of α-tubulin. Format: cell-based. Conditions: 24 h; for acetyl-α-tubulin accumulation: 50 μM, comparison of SIRT inhibitors (Fig. 3). The method, boiled down:
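MCF-7 cells exposed 24 h to test compound at increasing concentrations […]. Acetylation of α-tubulin (SIRT2 biomarker) and of histone H3-K9 (SIRT1 biomarker) monitored in parallel.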
In general terms: A western blot detects proteins with antibodies after separation by electrophoresis.

In test [2] the test system is p53 acetylation at lysine 382. The experiment in a line: Western blot on MCF-7 cells, p53 acetylation at lysine 382. The following applies: 24 h, 50 μM (Fig. 3). It is filed as cell-based.
Test [3] has as its system MCF-7 breast carcinoma cell line. It is filed as cell-based. Conditions: MCF-7 cells, 50 μM, 24 h.
Test [4] concerns the target T1, SIRT2 (Homo sapiens, UniProt Q8IXJ6).
T1 sequence (Q8IXJ6 1-389): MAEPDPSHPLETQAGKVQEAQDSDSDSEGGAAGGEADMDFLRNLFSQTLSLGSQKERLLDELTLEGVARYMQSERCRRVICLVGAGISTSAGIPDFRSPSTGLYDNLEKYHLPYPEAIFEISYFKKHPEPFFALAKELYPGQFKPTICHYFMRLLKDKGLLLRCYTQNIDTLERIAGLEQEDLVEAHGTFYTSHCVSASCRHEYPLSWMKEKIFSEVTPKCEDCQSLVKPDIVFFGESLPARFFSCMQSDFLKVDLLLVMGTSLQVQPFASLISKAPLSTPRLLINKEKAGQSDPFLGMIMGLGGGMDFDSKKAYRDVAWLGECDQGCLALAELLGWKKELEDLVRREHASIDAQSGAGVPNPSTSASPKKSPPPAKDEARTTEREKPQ
The experiment in a line: in vitro enzymatic fluorimetric assay, SIRT2 inhibitory activity. Format: biochemical. Conditions: for selectivity for SIRT2 over SIRT1: in vitro.

The subject of test [5] is H3-K9 acetylation. The experiment in a line: Western blot on MCF-7 cells, acetylation status of H3-K9. Format: cell-based. Conditions: 24 h, concentrations up to 50 μM.
Test [6] relates to pRb phosphorylation at Ser807/Ser811. As to the kind of experiment: Western blot on MCF-7 cells, pRb phosphorylation. Format: cell-based. Conditions: 24 h, 50 μM.
In test [7] the test system is MCF-7 cells. The experiment in a line: proliferative analysis / cell viability assay on MCF-7 cells. It is filed as cell-based. Conditions: 30 μM, 0-72 h.

Entries after “also recorded” stand apart in the source; their conditions may differ.

Turning to `O=C(Nc1cccc(Br)c1)c1cccc(S(=O)(=O)N2CCCCCC2)c1` [AK-7], the acetyl-α-tubulin accumulation entry in test [1] is reported as “no significant effect”. In test [2], the “p53 acetylation at lysine 382” value is “moderately induce p53 acetylation at lysine 382”. In test [3], the “cell cycle phase in which cells accumulate” value (“cell cycle phase” for short) is listed as “increase in cells primarily in G2/M phase”.
Consider `NC(=O)c1ccc2c(c1)CCc1cc([N+](=O)[O-])ccc1N2` [Compound 8], for which, in test [4], the “selectivity for SIRT2 over SIRT1” value is reported as “more than 30 fold”. In test [1], the acetyl-α-tubulin accumulation entry is recorded as “substantial accumulation of acetyl-α-tubulin”. The “acetylation of α-tubulin” value in test [1] (concentrations up to 50 μM) is “induce hyperacetylation of α-tubulin”. In test [5], the “acetylation levels of H3-K9” value is on record as “without increasing the acetylation levels of H3-K9”. The “pRb phosphorylation at Ser807/Ser811” value in test [6] is recorded as “impede pRb phosphorylation at Ser807/Ser811”. Moreover, the antiproliferative effect entry in test [7] was “antiproliferative activity; also recorded: abolished cell proliferation completely”. Further, the “cell cycle phase” value in test [3] is listed as “high number of cells to accumulate at G2/M phase”.
Regarding `CC(C)(C)NS(=O)(=O)c1ccc2c(c1)Nc1ccccc1CC2` [Compound 20], the “selectivity for SIRT2 over SIRT1” value in test [4] is “more than 30 fold”.
As for `CN1c2ccc(C(N)=O)cc2CCc2cc([N+](=O)[O-])ccc21` [Compound 29], the “loss of SIRT2 potency relative to compound 8” value in test [4] (N-methyl derivative vs 8) came to 4 fold.
As to `NC(=O)C1CCCc2c1[nH]c1ccc(Cl)cc21` (stereo not drawn) [EX-527], the “reduction of cell proliferation relative to DMSO vehicle control” value in test [7] is given as “approximately 50%”. In addition, in test [3], the “cell cycle phase” value is given as “accumulate predominantly in G1”.
Consider `CC(C(=O)Nc1cccc(/N=C/c2c(O)ccc3ccccc23)c1)c1ccccc1` (stereo not drawn) [Salermide], for which, in test [1], the acetyl-α-tubulin accumulation result is listed as “slight increase in acetyl-α-tubulin”. The “p53 acetylation at lysine 382” value in test [2] is “moderately induce p53 acetylation at lysine 382”. Further, the antiproliferative effect result in test [7] was “abolished cell proliferation completely”. Besides, in test [3], the “cell cycle phase” value is given as “increase in cells primarily in G2/M phase”.
Turning to `CC(NC(=O)c1ccccc1/N=C/c1c(O)ccc2ccccc12)c1ccccc1` (stereo not drawn) [Sirtinol], in test [1], the acetyl-α-tubulin accumulation result is listed as “no significant effect”. Moreover, in test [2], the “p53 acetylation at lysine 382” value is given as “moderately induce p53 acetylation at lysine 382”. Also, the “cell cycle phase” value in test [3] was “accumulate predominantly in G1”.

The record behind these values is article PMC3856871 (MedChemComm, 2012).
